Sequences and labels used below:
B1: Osa-1-4 twister ribozyme (parent)
chain: CCGCCUAACACUGCCAAUGCCGGUCCCAAGCCCGGAUAAAAGUGGAGGGGGCGG

In the data set the parent is B1. Put plainly: self-cleavage, relative activity (ratio to wild type); higher = more cleavage; co-transcriptional. In a few lines: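 Values are relative activity: the fraction cleaved, normalised to wild type. A doped DNA template for a 54-nucleotide twister ribozyme from Oryza sativa had 97 % wild-type base and 1 % of each other base at the 48 positions downstream of the cleavage site. The RNA was transcribed in vitro for 2 h at 37 °C so that it could cleave itself co-transcriptionally, then sequenced deeply, with cleavage status scored from the presence or absence of upstream sequence in reads.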
Turning to G44A U18C, the self-cleavage amounted to 0.83. On to G44A U18A, for which the self-cleavage stood at 0.84. With G44A U18G the figure was 0.63. With G44C G53U the figure was 0.38. With G44C G53C the figure was 0.09. As to G44C G53A, the self-cleavage was determined as 0.81. Turning to G45A G50C, the self-cleavage amounted to 0.06. Then G45A G50U, with 0.13; and G45A G50A, with 0.23. With G44U G51C, the self-cleavage amounted to 0.07. Consider G44U G51U, for which the self-cleavage came to 0.19. Then G44U G51A, with 0.69; and G44A G54A, with 0.92. Regarding G44A G54C, the self-cleavage is 0.93. With G44A G54U the figure was 0.94.

For G45A G47U, the self-cleavage came out at 0.06. Then G45A G47A, with 0.06; and G45A G47C, with 0.05; and G44U U37G, with 0.95. Regarding G44U U37C, the self-cleavage was found to be 0.99.

For G44U U37A, the self-cleavage amounted to 0.66. Then G44A, with 0.97; and G44C, with 0.98. Regarding G44U, the self-cleavage was determined as 0.93. With G45A U12A, the self-cleavage worked out at 0.09. As for G45A U12G, the self-cleavage stood at 0.07. On to G45A U12C, for which the self-cleavage is 0.09. Then G44U G50U, with 0.97. With G44U G50C the figure was 0.83.

With G44U G50A, the self-cleavage turned out to be 0.58. Then G44A U43A, with 0.88; and G44A U43G, with 0.67.

G44A U43C: the self-cleavage worked out at 0.1. Then G44C U12G, with 0.08.

For G44C U12A, the self-cleavage was 0.4. Then G44C U12C, with 0.31.

As to G45A G48C, the self-cleavage stood at 0.04.

Regarding G45A G48A, the self-cleavage was 0.06.

For G45A G48U, the self-cleavage worked out at 0.05. Then G44A G47A, with 0.13; and G44A G47C, with 0.09; and G44A G47U, with 0.12. For the variant G44U G49A, the self-cleavage amounted to 0.12. With G44U G49U the figure was 0.11. Then G44U G49C, with 0.08.

On to G44C G50U, for which the self-cleavage stood at 1.

On to G44C G50C, for which the self-cleavage was found to be 0.81. With G44C G50A the figure was 0.5; with G44C U18C, 0.83. Then G44C U18G, with 0.64; and G44C U18A, with 0.88; and G44A G48U, with 0.06. With G44A G48C the figure was 0.06; with G44A G48A, 0.07. G42U U24A: the self-cleavage is 0.03.

As for G42U U24C, the self-cleavage is 0.03. With G42U U24G the figure was 0.02; with G44U U12G, 0.15; with G44U U12C, 0.43.

Turning to G44U U12A, the self-cleavage was found to be 0.11. With G42U U43C the figure was 0.09; with G42U U43G, 0.09; with G42U U43A, 0.08. With G44C G45C the figure was 0.08; with G44C G45U, 0.07. With G44C G45A the figure was 0.14; with G44U U43C, 0.37.

G44U U43A: the self-cleavage stood at 0.66. Then G44U U43G, with 0.11. With G45A U37A the figure was 0.25. With G44U G48C the figure was 0.07; with G44U G48U, 0.07; with G44U G48A, 0.06.

In the case of G44C G54C, the self-cleavage amounted to 0.92. With G44C G54U the figure was 0.92; with G44C G54A, 0.89; with G44U U24C, 0.15. As to G44U U24A, the self-cleavage came out at 0.09. With G44U U24G the figure was 0.04; with G44U G53C, 0.08. With G44U G53A the figure was 0.75; with G44U G53U, 0.3. Consider G44C G49C, for which the self-cleavage is 0.07. With G44C G49A, the self-cleavage was 0.11. With G44C G49U the figure was 0.1; with G44A G53C, 0.1.

As for G44A G53U, the self-cleavage was 0.47.

Take G44A G53A: the self-cleavage turned out to be 0.83. With U43C the figure was 0.64; with U43A, 0.93; with U43G, 0.67. Consider G45A G51U, for which the self-cleavage amounted to 0.07.

G45A G51C: the self-cleavage amounted to 0.06.

As to G45A G51A, the self-cleavage worked out at 0.12. Then G44A G50U, with 0.97; and G44A G50C, with 0.91. As to G44A G50A, the self-cleavage amounted to 0.71. With G45A G49U the figure was 0.04; with G45A G49A, 0.05; with G45A G49C, 0.05.

G44C U24C: the self-cleavage turned out to be 0.2.

As to G44C U24A, the self-cleavage amounted to 0.2. With G44C U24G the figure was 0.01; with G45A U18C, 0.29. Then G45A U18A, with 0.43. With G45A U18G the figure was 0.45. For G42U U18A, the self-cleavage was determined as 0.29. Take G42U U18G: the self-cleavage worked out at 0.28. Turning to G42U U18C, the self-cleavage was 0.23. Then G45A G54C, with 0.1; and G45A G54U, with 0.34. On to G45A G54A, for which the self-cleavage amounted to 0.15.

As to G44A U24A, the self-cleavage turned out to be 0.06. In the case of G44A U24G, the self-cleavage was found to be 0.03. With G44A U24C the figure was 0.08; with G44A G45U, 0.07; with G44A G45A, 0.16. Then G44A G45C, with 0.07; and G44U G45A, with 0.1; and G44U G45C, with 0.06.

For the variant G44U G45U, the self-cleavage worked out at 0.08.

For the variant G44A G51C, the self-cleavage was found to be 0.08.

As to G44A G51U, the self-cleavage is 0.28. Then G44A G51A, with 0.79; and G42U U37C, with 0.11. With G42U U37G the figure was 0.15; with G42U U37A, 0.09; with G44C U43A, 0.74. Then G44C U43C, with 0.73; and G44C U43G, with 0.07; and G44U U18A, with 0.83. On to G44U U18G, for which the self-cleavage is 0.64. With G44U U18C the figure was 0.69; with G44A U37C, 1.01. Turning to G44A U37A, the self-cleavage was 0.7.

For the variant G44A U37G, the self-cleavage was 1. Then G44A G49A, with 0.07; and G44A G49C, with 0.06; and G44A G49U, with 0.07. Then G44U G47U, with 0.1; and G44U G47C, with 0.07. As to G44U G47A, the self-cleavage is 0.14. With G45A U24A the figure was 0.03.

Consider G45A U24C, for which the self-cleavage was 0.05. With G45A U24G the figure was 0.02; with G45A G53A, 0.09. With G45A G53U the figure was 0.07. Consider G45A G53C, for which the self-cleavage is 0.05. With G44U G54C the figure was 0.92; with G44U G54U, 0.9; with G44U G54A, 0.88.

Turning to G44A U12A, the self-cleavage turned out to be 0.65. With G44A U12C the figure was 0.68; with G44A U12G, 0.28. Take G45A: the self-cleavage is 0.52. Then G44C G48C, with 0.08; and G44C G48A, with 0.08. With G44C G48U the figure was 0.07; with G44C G51U, 0.16; with G44C G51C, 0.07. With G44C G51A the figure was 0.67. As to G44C G47A, the self-cleavage is 0.19. With G44C G47C the figure was 0.11. With G44C G47U the figure was 0.16. With G44C U37A the figure was 0.71; with G44C U37G, 1.02; with G44C U37C, 1.

Values taken from the RNAGym collection of RNA variant scans (doi:10.1002/anie.201605470).
